# A selection: hits, their analogues and other compounds. The true share with any hit is near 6.4%.
# HUVEC inhibit = human endothelial cell proliferation inhibition; HUVEC proliferation, CellTiter-Glo luminescence, 72 h; hits give low values; viability, % at 10 µM (by protocol); 86,000 compounds, 1.1% hits; AID 648;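 active = viability at or below 30%; inactive = viability above 30%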;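 note: 100% = median luminescence of DMSO-only cell control wells on each plate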
# Ecoli tolC = E. coli tolC mutant growth inhibition; E. coli BW25113 tolC mutant growth, OD615; growth inhibition, % at 10 µM (by protocol); 65,000 compounds, 2.2% hits;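 active = growth inhibition at or above a cutoff equal to the mean over every tested compound plus 3 SD, cut at about 60% in these data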;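 note: growth measured after 20 h incubation at 37 °C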
#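 Signal: optical density read at 615 nm; Assay system: E. coli ΔtolC::kan strain BW25113; Times: 20 h incubation with compound, 37 °C; Dosing: 10 µM final, single dose.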
# H69AR inhibit = blocks growth of human H69AR lung tumor cells; H69AR lung tumor viability, ATP luminescence, 72 h; hits give low values; AID 598; viability, % at 10 µM; 85,000 compounds, 6% hits;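 active = viability at or below 40%; inactive = viability above 40%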;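 note: multidrug resistant small cell line overexpressing MRP-1 efflux transporter; 100% = mean luminescence of untreated control wells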
# Lung fibro prol = blocks proliferation of human lung fibroblasts | 85,000 compounds, 1.1% hits | LL 47 human lung fibroblast viability, ATP luminescence; hits give low values | viability, % at 10 µM | AID 719;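 active = viability at or below 50% in the single dose screen; inactive = viability above 50%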;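 note: compound exposure lasted 72 h before the ATP readout; 100% = median luminescence of untreated cell-only wells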
#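 Material: Human LL 47 lung fibroblast cells | Input: 1,150 cells/well | Buffer or medium: IMEM plus 15% FBS | Compound dosing: 0.1% DMSO in all compound wells | Times: Overnight cell rest, 72 h compound treatment at 37 °C | Signal: CellTiter-Glo luminescence measuring cellular ATP | Measure: % viability versus median cells-only luminescence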
# Ecoli WT expand = E. coli BW25113 growth inhibition, expanded screen. growth inhibition, % at 100 µM. 98,000 compounds, 0.15% hits. OD600 absorbance. AID 710;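 active = growth inhibition above about 50% at one test dose, limit read from the data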;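 note: growth measured after 20 h incubation at 37 °C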
# Jurkat tox 60K = reduces viability or proliferation of Jurkat cells; Jurkat E6.1 viability, ATP luminescence, 48 h; inhibition, % at 4 µM; 56,000 compounds, 1.2% hits;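 active = inhibition above the mean inhibition of all tested compounds plus 3 SD, cut at about 28% in these data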
# * = called active by the depositor; nt = not tested or not shown.
SMILES,HUVEC inhibit,Ecoli tolC,H69AR inhibit,Lung fibro prol,Ecoli WT expand,Jurkat tox 60K
CCn1cc(CNC(=O)CCSc2nc(-c3ccco3)cc(C(F)(F)F)n2)cn1,82,nt,32*,100,4,nt
COCCn1nnnc1C(c1cc2cc(OC)ccc2[nH]c1=O)N1CCC(Cc2ccccc2)CC1 (configuration not stated),96,41,3.8*,106,-4,2
COc1cccc(-c2nnc(NC(=O)c3cccc(F)c3)o2)c1,nt,100*,nt,nt,nt,3
Cc1nc2oc(C(=O)c3ccc(Br)cc3)c(N)c2c2c1COC(C)(C)C2,60,16,54,92,-10,nt
Cc1ccc(C)c(N2CCN(C(=O)CCCOc3cc(=O)n(C)c4ccccc34)CC2)c1,65,24,2.8*,95,-29,1
O=C(Nc1nnc(-c2ccc(Cl)cc2)o1)c1nc2ccccc2s1,38,nt,17*,95,3,nt
O=C(CCN1CCc2ccccc21)c1ccc2c(c1)OCCO2,101,1,92,95,-9,nt
COc1cccc(-c2cc(C(=O)N3CCc4ccccc4C3)no2)c1,119,90*,99,100,-8,9
CCc1ccc(-c2nc(CN3CCC(C(=O)NCCN(CC)c4ccccc4)CC3)c(C)o2)cc1,2.3*,32,1.6*,17*,12,8
CCNC(=O)CN(Cc1ccccc1)S(=O)(=O)c1ccccc1,93,6,93,96,-2,-2
Cc1cccc(CN2CCN(C(c3ccccc3)c3ccc(Cl)cc3)CC2)c1 (configuration not stated),80,10,89,96,nt,nt
O=S1(=O)c2ccccc2N=NN1Cc1ccc(Cl)c(Cl)c1,31,nt,1.6*,8.7*,15,nt
CC(C)CCNC(=O)NC(=O)COC(=O)/C=C/c1cnc2ccccc2n1,nt,nt,nt,nt,0,nt
COc1ccc(C(=O)CSc2nnc(-c3ccc(S(=O)(=O)N4CCOCC4)cc3)o2)cc1,83,-3,98,87,-20,1
CCc1cc(C(=O)OC)c(NC(=O)C2CC(=O)NN2Cc2ccccc2)s1 (configuration not stated),nt,nt,nt,nt,2,nt
COC(=O)CSc1nnc(CNc2ccc(Cl)cc2)n1-c1ccccc1,93,nt,91,99,3,nt
Cc1ccc(CSCC(=O)N/N=C/c2sccc2C)cc1,nt,nt,nt,nt,-7,nt
COc1ccc(Cl)cc1NC(=O)CN1C(=O)CCS(=O)(=O)c2ccccc21,101,-17,29*,101,-10,nt
O=C(CN1CCN(c2nc(-c3ccc(F)cc3)cs2)CC1)Nc1ccc2c(c1)OCO2,82,24,40*,90,-5,8
O=C(Nc1cccc(-c2nc3ccccc3[nH]2)c1)c1ccco1,77,28,34*,96,-3,-1
COc1ccc(-n2ncc3c(SCC(=O)N4CCN(c5ccccc5OC)CC4)ncnc32)cc1,58,nt,23*,96,nt,nt
Cc1cccc2c(=O)c(C(=O)NCCCN3CCOCC3)c[nH]c12,81,nt,87,92,nt,nt
COc1ccc(S(=O)(=O)NCCSc2ccc(C)cc2)cc1OC,94,6,103,98,-7,-1
O=C(NCC1CCN(c2ccc(S(=O)(=O)N3CCOCC3)cc2)CC1)c1ccc(Cl)cc1,88,nt,35*,86,-7,nt
COc1ccc(C(=O)N(Cc2ccccc2)Cc2cc3cc4c(cc3[nH]c2=O)OCCO4)cc1,28*,nt,18*,42*,-7,nt
SMILES,HUVEC inhibit,Ecoli tolC,H69AR inhibit,Lung fibro prol,Ecoli WT expand,Jurkat tox 60K
COC(=O)CNC(=O)CN1C(=O)N(c2ccc(Cl)cc2)C(N(O)C(=O)Nc2ccc(Cl)cc2)C1(C)C (configuration not stated),94,nt,104,102,14,nt
COc1ccc(C(=O)c2ccc(OC)cc2O)c(O)c1,90,14,32*,89,-3,3
CC(C)N1CCC2(CC1)N=C(c1ccc3c(c1)OCO3)CC(c1cc(Cl)ccc1O)N2 (configuration not stated),30*,100*,1.5*,5.9*,29,25
N#C/C(=C\Nc1ccc2c(c1)OCCO2)c1nc2ccccc2[nH]1,74,26,19*,104,0,7
CCC(=O)Nc1sc2c(c1C#N)CCCCC2,101,nt,96,93,2,nt
CC(=O)n1nc(-c2ccccc2)nc1NCc1ccc(F)cc1,85,3,90,98,0,4
Cc1cc(-c2csc(N)n2)c(C)n1CCc1ccccc1,42,33,40*,89,-5,4
CC(=O)NC(=O)COC(=O)/C=C/c1c(C)nn(Cc2c(Cl)cccc2Cl)c1Cl,82,nt,74,99,-1,nt
O=C(CSc1nnnn1-c1ccccc1)CC(=O)Nc1ccc(Cl)cc1,64,26,17*,83,-2,0
c1ccc2[nH]c(CN3CCN(c4ncnc5c4oc4ccccc45)CC3)nc2c1,87,39,7.1*,96,-6,14
COc1ccc2cc(CN(CC3COCCO3)S(=O)(=O)c3ccc(Cl)cc3)c(=O)[nH]c2c1 (configuration not stated),102,6,13*,108,-3,0
CCc1nnc(NC(=O)CSc2nnc(-c3ccccc3O)n2-c2ccc(C)cc2C)s1,62,55,nt,65,-10,80*
COc1ccc(C2C=C(c3ccc(C)c(C)c3)Nc3ncnn32)c(OC)c1OC (configuration not stated),62,6,25*,62,9,27
N#CC1=C2SCC(O)(c3ccccc3)N2C(=O)CC1c1ccccc1 (configuration not stated),40,13,24*,47*,-10,nt
CS(=O)(=O)Nc1ccc(N2CCCCC2)c(Cl)c1,85,3,107,94,10,5
Cn1c(C(=O)OC(C(=O)NC2CCCCC2)c2ccncc2)cc2sccc21 (configuration not stated),90,13,23*,85,0,-4
CCOC(=O)c1c(C)c(C(=O)Nc2ccc3c(c2)OCCO3)c(C)n1CC,75,8,20*,91,-7,48*
Cc1cc2ncn(/N=C/c3cc(Br)ccc3O)c2cc1C,94,-2,31*,100,-1,-6
COc1ccc(-c2[nH]c(-c3ccc(F)cc3)nc2SCC(=O)NCc2ccco2)cc1OC,83,26,39*,96,-3,3
COc1ccc(N2C(N)=NC(N)=NC2(C)C)cc1,98,nt,82,90,2,nt
COc1cc(C(=O)N2CCCc3ccccc32)cc(OC)c1OC,89,nt,25*,112,nt,nt
